According to ChEMBL document CHEMBL1122788, “Quantitative relationships between alpha-adrenergic activity and binding affinity of alpha-adrenoceptor agonists and antagonists” (J Med Chem, 1984):

Experiments:
[1] = target: T1, Adrenergic receptor alpha-1 (Rattus norvegicus, UniProt P15823+P23944+P43140); test: (§1) Inhibition of specific [3H]-prazosin binding (0.2 nM) to rat brain membranes alpha-1 adrenergic receptor; format: cell membranes, Membrane
T1 sequence (P15823 whole entry): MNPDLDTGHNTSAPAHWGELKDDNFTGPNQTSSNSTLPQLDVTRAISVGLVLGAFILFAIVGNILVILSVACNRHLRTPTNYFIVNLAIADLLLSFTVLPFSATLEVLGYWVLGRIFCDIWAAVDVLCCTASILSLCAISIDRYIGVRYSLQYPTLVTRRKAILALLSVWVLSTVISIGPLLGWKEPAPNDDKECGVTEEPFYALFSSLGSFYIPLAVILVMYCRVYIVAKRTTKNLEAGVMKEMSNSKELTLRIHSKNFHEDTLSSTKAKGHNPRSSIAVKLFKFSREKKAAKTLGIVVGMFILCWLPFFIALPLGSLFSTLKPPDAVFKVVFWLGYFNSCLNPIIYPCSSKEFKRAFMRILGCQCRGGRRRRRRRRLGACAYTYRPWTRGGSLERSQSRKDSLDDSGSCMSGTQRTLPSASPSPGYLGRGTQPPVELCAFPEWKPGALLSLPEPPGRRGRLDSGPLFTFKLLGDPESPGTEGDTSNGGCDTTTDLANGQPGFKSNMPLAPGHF
T1 sequence (P23944 whole entry): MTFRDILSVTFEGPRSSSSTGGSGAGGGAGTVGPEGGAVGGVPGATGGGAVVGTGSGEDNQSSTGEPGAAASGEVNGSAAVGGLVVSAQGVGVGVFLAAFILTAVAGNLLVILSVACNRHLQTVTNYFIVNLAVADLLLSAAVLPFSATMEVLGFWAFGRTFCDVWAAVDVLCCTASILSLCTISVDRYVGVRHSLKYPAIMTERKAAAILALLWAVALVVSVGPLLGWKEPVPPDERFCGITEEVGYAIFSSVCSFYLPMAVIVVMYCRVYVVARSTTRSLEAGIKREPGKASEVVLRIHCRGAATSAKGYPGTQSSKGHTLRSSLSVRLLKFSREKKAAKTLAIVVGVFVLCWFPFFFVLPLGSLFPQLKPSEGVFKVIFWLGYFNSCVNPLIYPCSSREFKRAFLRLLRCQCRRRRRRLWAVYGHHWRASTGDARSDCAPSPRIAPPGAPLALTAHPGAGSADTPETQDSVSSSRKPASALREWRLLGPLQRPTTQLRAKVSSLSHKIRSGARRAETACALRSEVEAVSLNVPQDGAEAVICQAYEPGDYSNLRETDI
T1 sequence (P43140 whole entry): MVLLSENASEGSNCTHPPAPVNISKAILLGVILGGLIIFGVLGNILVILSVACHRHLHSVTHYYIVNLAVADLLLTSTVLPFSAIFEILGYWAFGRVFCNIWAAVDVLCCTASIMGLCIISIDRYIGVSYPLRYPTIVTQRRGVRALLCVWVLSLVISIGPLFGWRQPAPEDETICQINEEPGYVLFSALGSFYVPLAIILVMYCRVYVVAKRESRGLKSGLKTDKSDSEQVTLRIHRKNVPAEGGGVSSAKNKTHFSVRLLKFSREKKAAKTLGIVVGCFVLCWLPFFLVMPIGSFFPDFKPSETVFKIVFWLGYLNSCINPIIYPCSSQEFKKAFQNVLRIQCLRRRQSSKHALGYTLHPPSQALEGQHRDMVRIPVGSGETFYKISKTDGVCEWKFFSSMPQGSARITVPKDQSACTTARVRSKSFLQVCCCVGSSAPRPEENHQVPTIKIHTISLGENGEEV
Summary of the method: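 Whole rat brain (minus cerebellum) from male Wistar rats (200–250 g), homogenized in ice-cold 50 mM Tris-HCl pH 7.7 and washed twice at 50000g. Bound ligand was collected by filtration and counted. IC50 was derived by log-probit analysis.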

[2] = target: T1, Adrenergic receptor alpha-1; test: In vivo antagonist activity against (-)-phenylephrine-induced alpha-1 adrenergic receptor mediated vasoconstriction in pithed normotensive rats.; format: functional, organism-based
[3] = target: T1, Adrenergic receptor alpha-1; test: Antagonist activity against phenylephrine-induced alpha1- adrenoceptor mediated vasoconstriction in pithed normotensive rats.; format: functional
[4] = target: T1, Adrenergic receptor alpha-1; test: as §1; format: cell membranes, Membrane; remark: listed apart in the source
Summary of the method: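 Brain membranes were prepared from male Wistar rats (200–250 g, cerebellum removed) in ice-cold 50 mmol/L Tris-HCl, pH 7.7, with two 50000g spins, and used at 1 mg/mL protein (Lowry). […] Bound label was collected by vacuum filtration and counted. IC50 came from log probit analysis.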

[5] = species on record: Oryctolagus cuniculus; test: Index of alpha1/alpha2 adrenoceptor antagonist selectivity at pre and postsynaptic sites in vitro.; format: functional

Row | pA2 [3] | IC50 [4] | Compound | IC50 [1] | pA2 [2] | Selectivity index [5]
1 |  |  | CN1C[C@H](C(=O)N[C@]2(C)O[C@@]3(O)[C@@H]4CCCN4C(=O)[C@H](Cc4ccccc4)N3C2=O)C[C@@H]2c3cccc4[nH]cc(c34)C[C@H]21 [DIHYDROERGOTAMINE] | 27 nM | 6.68 | 
2 | 6.09 | 205 nM | C=CCN1Cc2ccccc2-c2ccccc2C1 [AZAPETINE] |  |  | 1.08
